Measured values reported in ChEMBL document CHEMBL1212784, “Structure-microbicidal activity relationship of synthetic fragments derived from the antibacterial alpha-helix of human lactoferrin” (2010).
≈ marks a conversion by molar mass, not a printed value. Positions of bridges follow the written chain, without caps; N, C: chain ends. Residues, ends and D or L forms follow the SMILES beside them.

Experiments:
Enterococcus faecalis = test: Antimicrobial activity against Enterococcus faecalis ATCC 19433 using in brain heart infusion medium(dil) after 2 hrs at 25 ug/ml; assay type: functional
Procedure, shortened: (§1)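 Single-concentration screen: log-phase organisms (~2 × 10^5 cells/ml) incubated 2 h at 37°C in diluted BHI (1/100 of 3.4%, pH 6.7 to 6.9) with 25 μg/ml peptide (10 μg/ml for E. coli O6 and C. albicans); viable counts on blood agar; scored as ≥99% killed or not; duplicates.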

[1] = tested on: Staphylococcus epidermidis; test: Antimicrobial activity against Staphylococcus epidermidis CCUG 18000A using in brain heart infusion medium(dil) after 2 hrs at 25 ug/ml; assay type: functional; procedure, shortened: as §1
Staphylococcus aureus [2] = test: Antimicrobial activity against Staphylococcus aureus 1800 (CCUG 1800) using in brain heart infusion medium(dil) after 2 hrs at 25 ug/ml; assay type: functional; procedure, shortened: as §1
Klebsiella pneumoniae = test: Antimicrobial activity against Klebsiella pneumoniae CCUG 9997 using in brain heart infusion medium(dil) after 2 hrs at 25 ug/ml; assay type: functional; procedure, shortened: as §1
Pseudomonas aeruginosa = test: Antimicrobial activity against Pseudomonas aeruginosa CCUG 551 using in brain heart infusion medium(dil) after 2 hrs at 25 ug/ml; assay type: functional; procedure, shortened: as §1
Escherichia coli [3] = test: Antimicrobial activity against Escherichia coli O14 using in brain heart infusion medium(dil) after 2 hrs at 25 ug/ml; assay type: functional; procedure, shortened: as §1
Escherichia coli [4] = test: Antimicrobial activity against Escherichia coli O6 using in brain heart infusion medium(dil) after 2 hrs at 10 ug/ml; assay type: functional; procedure, shortened: as §1
Candida albicans [5] = test: Antimicrobial activity against Candida albicans ATCC […] using in brain heart infusion medium(dil) after 2 hrs at 10 ug/ml; assay type: functional, ATCC 64549; procedure, shortened: as §1
[6] = Antimicrobial activity against Escherichia coli O6 K5 after 2 hrs incubation in bactopeptone; assay type: functional; conditions: K5, 2 h
Procedure, shortened: (§2)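 Microplate killing assay in 1% Bactopeptone (pH 7.0). Log-phase organisms (BHI overnight, 2 h subculture, 37°C, washed), final ~2 × 10^5 cells/ml, with twofold peptide dilutions, 37°C humid chamber 2 h (or 20 h where stated). 5 μl drops plated on blood agar overnight; MMC99 = lowest concentration giving ≥99% inoculum reduction; duplicates.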

[7] = Antimicrobial activity against Escherichia coli O6 K5 after 20 hrs incubation in bactopeptone; assay type: functional; conditions: K5, 20 h; procedure, shortened: as §2
Staphylococcus aureus [8] = test: Antimicrobial activity against Staphylococcus aureus 1800 (CCUG 1800) after 20 hrs incubation in bactopeptone; assay type: functional; procedure, shortened: as §2
Staphylococcus aureus [9] = test: Antimicrobial activity against Staphylococcus aureus 1800 (CCUG 1800) after 2 hrs incubation in bactopeptone; assay type: functional; procedure, shortened: as §2
Candida albicans [10] = test: Antimicrobial activity against Candida albicans ATCC […] after 2 hrs incubation in bactopeptone; assay type: functional; conditions: ATCC 64549, 2 h; procedure, shortened: as §2
Candida albicans [11] = test: Antimicrobial activity against Candida albicans ATCC […] after 20 hrs incubation in bactopeptone; assay type: functional; conditions: ATCC 64549, 20 h; procedure, shortened: as §2
[12] = Antimicrobial activity against Escherichia coli O6 K5 incubation in bactopeptone; assay type: functional; procedure, shortened: as §2
Candida albicans [13] = test: Antimicrobial activity against Candida albicans ATCC […] incubation in bactopeptone; assay type: functional; conditions: ATCC 64549; procedure, shortened: as §2
Staphylococcus aureus [14] = test: Antimicrobial activity against Staphylococcus aureus 1800 (CCUG 1800) incubation in bactopeptone; assay type: functional; procedure, shortened: as §2
Staphylococcus aureus [15] = test: Antimicrobial activity against Staphylococcus aureus 1800 (CCUG 1800) at 65.4 uM within 10 mins; assay type: functional; conditions: in the assay text read “62.7 uM” for “65.4 uM”
Procedure, shortened: (§3)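 Killing kinetics in Bactopeptone with 62.7 μM or 65.4 μM peptide against ~2 × 10^5 cells/ml; samples taken immediately after mixing and at 5, 10, 30, 60 and 120 min, serially diluted and plated for viable counts; percent of inoculum killed; duplicates.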

Candida albicans [16] = test: Antimicrobial activity against Candida albicans ATCC […] at 62.7 uM within 5 mins; assay type: functional, ATCC 64549; procedure, shortened: as §3
Staphylococcus aureus [17] = test: Antimicrobial activity against Staphylococcus aureus 1800 (CCUG 1800) at 62.7 uM within 30 mins; assay type: functional; conditions: in the assay text read “65.4 uM” for “62.7 uM”; procedure, shortened: as §3
Candida albicans [18] = test: Antimicrobial activity against Candida albicans ATCC […] at 65.4 uM within 5 mins; assay type: functional, ATCC 64549; procedure, shortened: as §3

Molecule | Activity (Enterococcus faecalis) | Activity [1] | Activity (Staphylococcus aureus [2]) | Activity (Klebsiella pneumoniae) | Activity (Pseudomonas aeruginosa) | Activity (Escherichia coli [3]) | Activity (Escherichia coli [4]) | Activity (Candida albicans [5]) | MIC99 [6] [µg/mL] | MIC99 [7] [µg/mL] | MIC99 (Staphylococcus aureus [8]) [µg/mL] | MIC99 (Staphylococcus aureus [9]) [µg/mL] | MIC99 (Candida albicans [10]) [µg/mL] | MIC99 (Candida albicans [11]) [µg/mL] | MIC99 [12] [µg/mL] | MIC99 (Candida albicans [13]) [µg/mL] | MIC99 (Staphylococcus aureus [14]) [µg/mL] | further results
H-KCFQWQRNMRKVR-OH | >=99% | >=99% | >=99% | >=99% | >=99% | >=99% | >=99% | >=99% | 25 | 12 | 50 | 25 | 200 | 50 |  |  |  | 
H-TKCFQWQRNMRKVR-OH | >=99% | >=99% | >=99% | >=99% | >=99% | >=99% | >=99% | >=99% | 50 | 25 | 100 | 50 | > 200 | 50 |  |  |  | 
H-CFQWQRNMRKVR-OH | >=99% | >=99% | >=99% | <99% | >=99% | >=99% | >=99% | >=99% | 100 | 50 | > 100 | > 100 | > 200 | 100 | 100 | 50 | > 100 | 
H-CFAWQRAMRKVR-OH |  |  |  |  |  |  |  |  |  |  |  |  |  |  | 25 | 25 | 50 | Activity (Staphylococcus aureus [15]): 90%; Activity (Candida albicans [16]): 99%
CC[C@H](C)[C@H](NC(=O)[C@@H]1CSSC[C@H](NC(=O)[C@H](CCCCN)NC(=O)[C@@H](NC(=O)[C@H](C)NC(=O)[C@H](CCC(=O)O)NC(C)=O)[C@@H](C)O)C(=O)N[C@@H](Cc2ccccc2)C(=O)N[C@@H](CCC(N)=O)C(=O)N[C@@H](Cc2c[nH]c3ccccc23)C(=O)N[C@@H](CCC(N)=O)C(=O)N[C@@H](CCCNC(=N)N)C(=O)N[C@@H](CC(N)=O)C(=O)N[C@@H](CCSC)C(=O)N[C@@H](CCCNC(=N)N)C(=O)N[C@@H](CCCCN)C(=O)N[C@@H](C(C)C)C(=O)N[C@@H](CCCNC(=N)N)C(=O)NCC(=O)N2CCC[C@H]2C(=O)N2CCC[C@H]2C(=O)N[C@@H](C(C)C)C(=O)N[C@@H](CO)C(=O)N1)C(=O)N[C@@H](CCCCN)C(=O)N[C@@H](CCCNC(=N)N)C(N)=O (Ac-EATKCFQWQRNMRKVRGPPVSCIKR-NH2; disulfide 5-22) |  |  |  |  |  |  |  |  |  |  |  |  |  |  | 50 (≈ 16.3 µM) | 200 (≈ 65.4 µM) | 50 (≈ 16.3 µM) | Activity (Staphylococcus aureus [17]): 80%; Activity (Candida albicans [18]): >90%
H-QPEATKCFQWQRNMRKVR-OH | >=99% | <99% | >=99% | <99% | <99% | <99% | <99% | <99% |  |  |  |  |  |  |  |  |  | 
H-QWQRNMRKVR-OH | <99% | <99% | <99% | <99% | <99% | <99% | <99% | <99% |  |  |  |  |  |  |  |  |  | 
